PubChem BioAssay
Inconclusive results are not listed.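 How the source made its calls, unless noted: active means cell viability at or below a set limit in both duplicate runs, the limit being the all-compound median minus 4 SD (cut at about 23% in these data, passing the limit was not always enough); inconclusive means no clear call, values can overlap the other calls; inactive means the rest.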

Assays:
[1] = S. cerevisiae growth inhibition in permissive medium (OD615), pilot counter-assay for S. cerevisiae lifespan shortening project, permissive growth control (AID 705;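 active means growth inhibition above 25% in both replicates, a cutoff set 3 SD above the mean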); conditions: OD615, 24 h, at 10 µM, active compounds read high
Outline: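 System: Engineered DeaD yeast | Buffer or medium: SC raffinose/galactose permissive medium | Doses: 10 µM single dose, 0.25% DMSO | Times: 24 h exposure, 30 °C | Measured by: OD615 turbidity read | Read-out: Yeast growth inhibition indicated by reduced 24 h OD615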

[2] = S. cerevisiae growth inhibition in restrictive medium, OD615, pilot screen, restrictive growth control, yeast lifespan reduction project (AID 706;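 active means growth inhibition above a set limit, 3 SD over mean compound inhibition, in both replicates, cut at about 43% in these data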;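 further: modified DeaD lifespan yeast strain shifted to restrictive glucose medium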); conditions: OD615, 48 h, at 10 µM, active compounds read high
Outline: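 Assay system: engineered S. cerevisiae DeaD strain; Buffer or medium: CSMM-D glucose medium; Dosing: 10 µM compound, 0.25% DMSO; Times: cell pre-growth 4 h, compound exposure 48 h, 30 °C; Detection: absorbance (optical density) measured at 615 nm.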

[3] = doxorubicin toxicity protection in MRP-1 cells – H69AR cells, CellTiter-Glo, duplicate, MRP-1 activator project, pilot screen (AID 807;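 active means viability increase at or above a cutoff of the median across tested compounds plus 3 SD, cut at about 8.5% in these data, passing the limit was not always enough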;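 further: compound pretreatment 18-22 h then 72 h combined with doxorubicin; 0% = doxorubicin alone and 100% = vehicle without doxorubicin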); conditions: H69AR viability with doxorubicin, CellTiter-Glo luminescence; at 10 µM; active compounds read high
[4] = viability of HCT116 without oncogenic beta-catenin – human colon tumor cells, pilot screen (AID 823); conditions: HCT116 beta-catenin knockout viability, CellTiter-Glo, 60 h; at 10 µM; active compounds read low;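 further: 0% = wells killed by 20 µM Hyamine and 100% = untreated DMSO cell wells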
[5] = viability of PTEN-null HCT116 cells – cell-based, HCT116 clonal line, CellTiter-Glo, pilot screen (AID 824;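 active means viability at or below 27.92% in each of two runs, the all-compound median minus 4 SD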;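 further: 0% = 20 µM Hyamine control and 100% = vehicle cell control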); conditions: HCT116 PTEN-deleted viability, 60 h, at 10 µM, active compounds read low
[6] = RAM pathway blockade in budding yeast – dse1pr::URA3 reporter, 5-FOA selection, pilot screen (AID 869;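 active means inhibition over a set limit, the all-compound mean plus 3 SD, in both replicate runs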;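 further: 0% = DMSO wells with no growth and 100% = 10 µM 1-NA-PP1 with full growth; RAM network block rescues cells from 5-FOA so hits raise OD615 growth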); conditions: S. cerevisiae dse1pr::URA3 5-FOA growth, OD615, 2 d; at 10 µM; active compounds read high; strain carries analog-sensitive mutant Cbk1 kinase
[7] = RAM signaling pathway blockade in yeast – S. cerevisiae, Pdr1DBD-CYC8 efflux-inhibited sensitized strain, primary screen (AID 1298;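 active means RAM network inhibition above 8.4% in each of two replicates, 3 SD over the compound average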;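 further: 0% = DMSO untreated cells without growth and 100% = 10 µM 1-NA-PP1 full growth; higher means more yeast growth rescued from 5-FOA killing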); conditions: S. cerevisiae cbk1-as DSE1-URA3 strain, 5-FOA growth OD615, 2 d; at 50 µM; active compounds read high

CC(CCc1ccccc1)NC(=O)CSc1nccc(=O)[nH]1 (stereo unspecified)
inactive: growth inhibition [1] -20.5% | growth inhibition [2] -6.91% | viability increase [3] -0.56% | viability [4] 94.2% | viability [5] 94.5% | inhibition [6] 1.06% | RAM network inhibition [7] 2.7%

O=C(NCCc1ccccc1)c1ccncc1
inactive: growth inhibition [1] -5.38% | growth inhibition [2] 4.46% | viability increase [3] -0.91% | viability [4] 88.8% | viability [5] 93.5% | inhibition [6] 1.67% | RAM network inhibition [7] 0.86%

O=C(CSc1nc(-c2ccco2)cc(C(F)(F)F)n1)N1CCN(Cc2ccccc2)CC1
inactive: growth inhibition [1] -6.8% | growth inhibition [2] -13.4% | viability increase [3] -4.54% | viability [4] 86.8% | viability [5] 82.8% | inhibition [6] -0.555% | RAM network inhibition [7] 6.26%

CN1C(=O)CC(N2CCC(c3nc4ccccc4[nH]3)CC2)C1=O (stereo unspecified)
inactive: growth inhibition [1] -11.7% | growth inhibition [2] -11.2% | viability increase [3] -0.66% | viability [4] 112% | viability [5] 98.9% | inhibition [6] 3.77% | RAM network inhibition [7] 3.31%

O=C1OC(Nc2nc3ccccc3s2)c2ccccc21 (stereo unspecified)
inactive: growth inhibition [1] -2.46% | growth inhibition [2] 6.6% | viability increase [3] 0.26% | viability [4] 101% | viability [5] 101% | inhibition [6] 0.67% | RAM network inhibition [7] 0.48%

COc1cc(C(=O)Oc2ccccc2N)cc(OC)c1OC
inactive: growth inhibition [1] -19.6% | growth inhibition [2] 11.3% | viability increase [3] -2.84% | viability [4] 102% | viability [5] 96% | inhibition [6] -0.31% | RAM network inhibition [7] 1.19%

CCOC(=O)CSc1nnc(Cc2cc(=O)[nH]c(=O)[nH]2)n1-c1ccc(Cl)cc1
inactive: growth inhibition [1] -16.1% | growth inhibition [2] -1.39% | viability increase [3] 1.33% | viability [4] 101% | viability [5] 100% | inhibition [6] 2.48% | RAM network inhibition [7] 4.03%

COc1cccc(C2C(C(=O)OCc3ccccc3)=C(C)Nc3ncnn32)c1OC (stereo unspecified)
inactive: growth inhibition [1] -8.96% | growth inhibition [2] 1.86% | viability increase [3] 0.73% | viability [4] 103% | viability [5] 83.5% | inhibition [6] 2.32% | RAM network inhibition [7] 4.9%

COc1ccccc1C(=O)n1nc(-c2cccnc2)nc1N
inactive: growth inhibition [1] -10.2% | growth inhibition [2] -5.6% | viability increase [3] -0.72% | viability [4] 106% | viability [5] 105% | inhibition [6] 2.24% | RAM network inhibition [7] 0.59%

O=C(CCCC(=O)OCC(F)(F)C(F)F)Nc1nccs1
inactive: growth inhibition [1] -7.96% | growth inhibition [2] 8.98% | viability increase [3] -0.61% | viability [4] 101% | viability [5] 102% | inhibition [6] 1.56% | RAM network inhibition [7] -0.01%

Nc1c(C(=O)NCc2ccccc2)nnn1Cc1ccc(F)cc1
inactive: growth inhibition [1] -1.67% | growth inhibition [2] -11.5% | viability increase [3] -0.8% | viability [4] 98.6% | viability [5] 92.1% | inhibition [6] 1.8% | RAM network inhibition [7] 3.21%

CC(C)(Oc1ccc(Cl)cc1)C(=O)N1CCN(c2ccccn2)CC1
inactive: growth inhibition [1] -7.41% | growth inhibition [2] 3.08% | viability increase [3] -2.47% | viability [4] 70.7% | viability [5] 76.1% | inhibition [6] 0.32% | RAM network inhibition [7] -1.34%

CCNC(=O)c1c(C)nc2ccccn12
inactive: growth inhibition [1] 3.27% | growth inhibition [2] -7.95% | viability increase [3] -3.03% | viability [4] 101% | viability [5] 91% | inhibition [6] -0.1% | RAM network inhibition [7] 0.67%

COC(=O)C1=C(C)NC(=O)NC1C1CC=CCC1 (stereo unspecified)
inactive: growth inhibition [1] -13.7% | growth inhibition [2] -8.8% | viability increase [3] 0.06% | viability [4] 96.2% | viability [5] 95.5% | inhibition [6] 3.1% | RAM network inhibition [7] 6.9%

CCOC(=O)C1CCN(C(c2ccc(OC)c(OC)c2)c2sc3nc(C)nn3c2O)CC1 (stereo unspecified)
inactive: growth inhibition [1] -3.62% | growth inhibition [2] 9.57% | viability increase [3] -2.25% | viability [4] 95.4% | viability [5] 96.1% | inhibition [6] -0.01% | RAM network inhibition [7] -0.97%

O=C(O)c1cc(Cl)c(Cl)cc1C(=O)N1CCOCC1
inactive: growth inhibition [1] -26.1% | growth inhibition [2] -13.7% | viability increase [3] -0.17% | viability [4] 94% | viability [5] 89.5% | inhibition [6] 1.38% | RAM network inhibition [7] 1.67%

COc1ccc(Br)cc1CNC(=O)C1CCC(=O)N1C(C)C (stereo unspecified)
inactive: growth inhibition [1] 6.52% | growth inhibition [2] 4.42% | viability increase [3] -2.9% | viability [4] 91.7% | viability [5] 94.7% | inhibition [6] 1.99% | RAM network inhibition [7] 3.58%

Nc1nc2n(n1)C(c1ccccc1)CC(c1ccc(F)cc1)N2 (stereo unspecified)
inactive: growth inhibition [1] -2.32% | growth inhibition [2] 16.9% | viability increase [3] -0.53% | viability [4] 97.9% | viability [5] 98.2% | inhibition [6] 0.145% | RAM network inhibition [7] 0.84%

O=C(NCCCN1CCCC1)c1ccc(CS(=O)(=O)c2ccc(Br)cc2)o1
inactive: growth inhibition [1] -5.7% | growth inhibition [2] -13.3% | viability increase [3] -0.99% | viability [4] 90.6% | viability [5] 96.5% | inhibition [6] 1.63% | RAM network inhibition [7] 2.23%

NS(=O)(=O)c1ccc(S(=O)(=O)NCCc2ccccc2)cc1
inactive: growth inhibition [1] -4.76% | growth inhibition [2] 8.78% | viability increase [3] 0.73% | viability [4] 93.3% | viability [5] 94.9% | inhibition [6] 1% | RAM network inhibition [7] 3.88%

Cc1cc(NC(=O)CSc2c(C)[nH]c3ccccc23)no1
inactive: growth inhibition [1] -11.4% | growth inhibition [2] -4.25% | viability increase [3] -1.25% | viability [4] 104% | viability [5] 89.4% | inhibition [6] 0.94% | RAM network inhibition [7] 4.64%

CCN(CC(=O)NCc1ccc(F)cc1)C(=O)C1CCN(C(=O)Nc2ccccc2)CC1
inactive: growth inhibition [1] -2.92% | growth inhibition [2] -6.36% | viability increase [3] -0.13% | viability [4] 96.2% | viability [5] 98.6% | inhibition [6] 1.25% | RAM network inhibition [7] 0.37%

COC(=O)C1=C(C)OC(N)=C(C#N)C1c1ccccc1F (stereo unspecified)
inactive: growth inhibition [1] -9.68% | growth inhibition [2] -3.74% | viability increase [3] -3.38% | viability [4] 94.9% | viability [5] 98.1% | inhibition [6] -0.37% | RAM network inhibition [7] -0.76%

COC(=O)c1cc(COc2ccc3oc(C)c(C(=O)OC)c3c2)c(C)o1
inactive: growth inhibition [1] 4.47% | growth inhibition [2] -14.8% | viability increase [3] 0.77% | viability [4] 74.4% | viability [5] 74.5% | inhibition [6] 2.19% | RAM network inhibition [7] 3.15%

O=C(O)CCCC(=O)Nc1ccccc1Br
inactive: growth inhibition [1] 9.25% | growth inhibition [2] 10.5% | viability increase [3] -1.61% | viability [4] 104% | viability [5] 94.8% | inhibition [6] 1.11% | RAM network inhibition [7] 2.11%

N#Cc1c2n(c3c(=O)n(Cc4ccc(Cl)cc4)cnc13)CCCC2
inactive: growth inhibition [1] -12.5% | growth inhibition [2] -5.03% | viability increase [3] 1.08% | viability [4] 93.8% | viability [5] 87% | inhibition [6] 0.755% | RAM network inhibition [7] 4.22%

CCOc1ccc(OCC)c(Nc2cc(C)nc3ncnn23)c1
inactive: growth inhibition [1] -1.1% | growth inhibition [2] 7.09% | viability increase [3] -3.71% | viability [4] 90% | viability [5] 87.7% | inhibition [6] 0.1% | RAM network inhibition [7] -0.06%

O=C(c1c(Cl)nc2sccn12)N1CCCc2ccccc21
inactive: growth inhibition [1] -2.11% | growth inhibition [2] -6.31% | viability increase [3] -0.71% | viability [4] 100% | viability [5] 98.2% | inhibition [6] 2.37% | RAM network inhibition [7] 1.4%

O=C(Cn1c2c(c(-c3ccccc3)cc1=O)CCCC2)N1CCCCCC1
inactive: growth inhibition [1] -10.5% | growth inhibition [2] -10.3% | viability increase [3] -3.64% | viability [4] 48.8% | viability [5] 49% | inhibition [6] 1.49% | RAM network inhibition [7] -0.37%

Cc1nn(-c2ccc(Cl)cc2)c2sc(C(=O)N3CCN(C(=O)c4ccco4)CC3)cc12
inactive: growth inhibition [1] -4.13% | growth inhibition [2] -10.7% | viability increase [3] -5.55% | viability [4] 89.3% | viability [5] 82.5% | inhibition [6] 2% | RAM network inhibition [7] 2.13%

COc1ccc(Cn2nnc3c(=O)[nH]c(C(=O)NCCc4ccc(F)cc4)nc32)cc1OC
inactive: growth inhibition [1] -3.32% | growth inhibition [2] -2.82% | viability increase [3] -0.55% | viability [4] 114% | viability [5] 100% | inhibition [6] 2.69% | RAM network inhibition [7] 0.97%

CCNC(=O)COc1ccc2ccccc2c1
inactive: growth inhibition [1] -2.77% | growth inhibition [2] 3.62% | viability increase [3] 0.99% | viability [4] 97.4% | viability [5] 99.6% | inhibition [6] 1.06% | RAM network inhibition [7] 1.53%

COCCCNc1ncnc2nc[nH]c12
inactive: growth inhibition [1] 4.6% | growth inhibition [2] -1.01% | viability increase [3] 1.43% | viability [4] 104% | viability [5] 104% | inhibition [6] 0.885% | RAM network inhibition [7] 1.74%
